In brackets after ≈: the same amount, converted by molar mass. Activity calls are given as the source filed them. No cut-off for these calls is given here.
Experiments:
Nannizzia gypsea [1] = assay: Antifungal activity against Microsporum gypseum C 115 by agar dilution method; assay type: functional
Summary of the method: (§1)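 Dermatophytes were tested by agar dilution on Sabouraud chloramphenicol agar in 96-well plates. DMSO stock solutions were serially two-fold diluted into the medium to give final concentrations of 0.10–50 µg/mL, with DMSO not exceeding 2%. Each well received 5 µL of spore suspension.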

[2] = test system: Trichophyton mentagrophytes; assay: Antifungal activity against Trichophyton mentagrophytes ATCC by agar dilution method; assay type: functional; summary of the method: as §1
Trichophyton rubrum [3] = assay: Antifungal activity against Trichophyton rubrum C 113 by agar dilution method; assay type: functional; summary of the method: as §1
Epidermophyton floccosum [4] = assay: Antifungal activity against Epidermophyton floccosum C 114 by agar dilution method; assay type: functional; summary of the method: as §1
Candida albicans = assay: Antifungal activity against Candida albicans ATCC 10231 by agar dilution method; assay type: functional, organism-based
Summary of the method: (§2)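 Sabouraud chloramphenicol agar dilution in 96-well plates. Strains were grown on Sabouraud chloramphenicol agar slants for 48 h at 30 °C and suspended in sterile distilled water, adjusted to 10^6 viable cells/mL. DMSO stocks were serially two-fold diluted into the agar to give 0.10–50 µg/mL, with DMSO ≤2% final. 5 µL inoculum per well; incubated 24, 48 or 72 h at 30 °C per control growth; MIC recorded.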

Saccharomyces cerevisiae = assay: Antifungal activity against Saccharomyces cerevisiae ATCC 9763 by agar dilution method; assay type: functional, organism-based; summary of the method: as §2
Cryptococcus neoformans = assay: Antifungal activity against Cryptococcus neoformans ATCC 32264 by agar dilution method; assay type: functional, organism-based; summary of the method: as §2
Aspergillus flavus = assay: Antifungal activity against Aspergillus flavus ATCC 9170 by agar dilution method; assay type: functional, organism-based; summary of the method: as §2
Aspergillus fumigatus = assay: Antifungal activity against Aspergillus fumigatus ATCC 26934 by agar dilution method; assay type: functional, organism-based; summary of the method: as §2
Aspergillus niger = assay: Antifungal activity against Aspergillus niger ATCC 9029 by agar dilution method; assay type: functional, organism-based; summary of the method: as §2
Microsporum canis = assay: Antifungal activity against Microsporum canis C 112 by agar dilution method; assay type: functional; summary of the method: as §1
[5] = test system: Trichophyton mentagrophytes; assay: Antifungal activity against Trichophyton mentagrophytes ATCC 9972 up to 50 ug/mL by agar dilution method; assay type: functional, organism-based; summary of the method: as §1
Trichophyton rubrum [6] = assay: Antifungal activity against Trichophyton rubrum C 113 up to 50 ug/mL by agar dilution method; assay type: functional, organism-based; summary of the method: as §1
Epidermophyton floccosum [7] = assay: Antifungal activity against Epidermophyton floccosum C 114 up to 50 ug/mL by agar dilution method; assay type: functional, organism-based; summary of the method: as §1
Nannizzia gypsea [8] = assay: Antifungal activity against Microsporum gypseum C 115 up to 50 ug/mL by agar dilution method; assay type: functional, organism-based; summary of the method: as §1

Row | SMILES | MIC (Nannizzia gypsea [1]) | MIC [2] | MIC (Trichophyton rubrum [3]) | MIC (Epidermophyton floccosum [4]) | MIC (Microsporum canis) | Activity (Candida albicans) | Activity (Saccharomyces cerevisiae) | Activity (Cryptococcus neoformans) | Activity (Aspergillus flavus) | Activity (Aspergillus fumigatus) | Activity (Aspergillus niger) | Activity [5] | Activity (Trichophyton rubrum [6]) | Activity (Epidermophyton floccosum [7]) | Activity (Nannizzia gypsea [8])
1 | CC(C)C(=O)c1cc2ccccc2c2ccccc12 | 20 µg/mL (≈ 80.5 µM) | 6.25 µg/mL (≈ 25.2 µM) | 20 µg/mL (≈ 80.5 µM) | 20 µg/mL (≈ 80.5 µM) | 20 µg/mL (≈ 80.5 µM) | inactive | inactive | inactive | inactive | inactive | inactive |  |  |  | 
2 | CC(Br)C(=O)c1ccc2c(c1)OCO2 (stereo unspecified) | 25 µg/mL (≈ 97.2 µM) | 20 µg/mL (≈ 77.8 µM) | 12.5 µg/mL (≈ 48.6 µM) | 6.25 µg/mL (≈ 24.3 µM) | 3.12 µg/mL (≈ 12.1 µM) | inactive | inactive | inactive | inactive | inactive | inactive | inactive |  |  | 
3 | COc1ccc(C(=O)C(C)Br)cc1OC (stereo unspecified) | 40 µg/mL (≈ 146 µM) | 25 µg/mL (≈ 91.5 µM) | > 50 µg/mL | 3 µg/mL (≈ 11 µM) | 12.5 µg/mL (≈ 45.8 µM) | inactive | inactive | inactive | inactive | inactive | inactive | inactive | inactive |  | 
4 | COc1cc(C(=O)C(C)Br)cc(OC)c1OC (stereo unspecified) | 50 µg/mL (≈ 165 µM) | 12.5 µg/mL (≈ 41.2 µM) | > 50 µg/mL | 8 µg/mL (≈ 26.4 µM) | 15 µg/mL (≈ 49.5 µM) | inactive | inactive | inactive | inactive | inactive | inactive | inactive | inactive |  | inactive
5 | CC(Br)C(=O)C1CCCCC1 (stereo unspecified) | > 50 µg/mL | 50 µg/mL (≈ 228 µM) | > 50 µg/mL | > 50 µg/mL | > 50 µg/mL | inactive | inactive | inactive | inactive | inactive | inactive |  |  |  | 
6 | c1ccc2ccccc2c1 [NAPHTHALENE] | > 50 µg/mL | > 50 µg/mL | > 50 µg/mL | > 50 µg/mL | > 50 µg/mL | inactive | inactive | inactive | inactive | inactive | inactive |  |  |  | 

Now those with a lower MIC (Nannizzia gypsea [1]), led by results:

Row | MIC (Nannizzia gypsea [1]) | MIC [2] | MIC (Trichophyton rubrum [3]) | MIC (Epidermophyton floccosum [4]) | MIC (Microsporum canis) | SMILES | Activity (Candida albicans) | Activity (Saccharomyces cerevisiae) | Activity (Cryptococcus neoformans) | Activity (Aspergillus flavus) | Activity (Aspergillus fumigatus) | Activity (Aspergillus niger) | Activity [5] | Activity (Trichophyton rubrum [6]) | Activity (Epidermophyton floccosum [7]) | Activity (Nannizzia gypsea [8])
7 | 6.25 µg/mL (≈ 6.76 µM) | 6.25 µg/mL (≈ 6.76 µM) | 25 µg/mL (≈ 27.1 µM) | 0.3 µg/mL (≈ 0.325 µM) | > 50 µg/mL | C[C@@H]1[C@H](O)[C@@H](C)/C=C/C=C/C=C/C=C/C=C/C=C/C=C/[C@H](O[C@@H]2O[C@H](C)[C@@H](O)[C@H](N)[C@@H]2O)C[C@@H]2O[C@](O)(C[C@@H](O)C[C@@H](O)[C@H](O)CC[C@@H](O)C[C@@H](O)CC(=O)O[C@H]1C)C[C@H](O)[C@H]2C(=O)O [AMPHOTERICIN B] | inactive | inactive | inactive | inactive | inactive | inactive |  |  |  | 
8 | 10 µg/mL (≈ 37.2 µM) | 3 µg/mL (≈ 11.2 µM) | 1.5 µg/mL (≈ 5.58 µM) | 15 µg/mL (≈ 55.8 µM) | 3 µg/mL (≈ 11.2 µM) | CC(Cl)C(=O)c1cc2ccccc2c2ccccc12 (stereo unspecified) | inactive | inactive | inactive | inactive | inactive | inactive | inactive | inactive | inactive | inactive
9 | 12.5 µg/mL (≈ 54.7 µM) | 12.5 µg/mL (≈ 54.7 µM) | 10 µg/mL (≈ 43.7 µM) | 0.15 µg/mL (≈ 0.656 µM) | 3.12 µg/mL (≈ 13.6 µM) | COc1ccc(C(=O)C(C)Cl)cc1OC (stereo unspecified) | inactive | inactive | inactive | inactive | inactive | inactive | inactive |  |  | 
10 | 6.25 µg/mL (≈ 25 µM) | 6.25 µg/mL (≈ 25 µM) | 10 µg/mL (≈ 39.9 µM) | 10 µg/mL (≈ 39.9 µM) | 6.25 µg/mL (≈ 25 µM) | CC(C)C(O)c1cc2ccccc2c2ccccc12 (stereo unspecified) | inactive | inactive | inactive | inactive | inactive | inactive |  |  |  | 

Reference: ChEMBL document CHEMBL1144120, “In vitro evaluation of antifungal properties of phenylpropanoids and related compounds acting against dermatophytes” (1999)
